In ChEMBL document CHEMBL3400039, “Design, synthesis and in vitro cell-based evaluation of the anti-cancer activities of hispolon analogs” (Bioorg Med Chem, 2015):
Activity calls are given as the source filed them. The rule behind the calls is not given here.

Legend:
[1] = (§1) Cytotoxicity against human PC3 cells after 72 hrs by MTT assay; assay type: functional, cell-based; conditions: PC-3, 72 h
In short: (§2)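 Cells kept as adherent monolayers in DMEM with 10% FBS, 37°C, 5% CO2. Trypsin-harvested, seeded at 5 × 10^3 cells/well, then exposed to compound at 0.1 to 100 µM for 72 h. MTT (4 mg/ml) added for 4 h, formazan dissolved in DMSO, absorbance read at 570 nm. At least three experiments, each in triplicate; mean±SD.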

PC-3 [2] = experiment: as §1; assay type: functional, cell-based; in short: as §2
DU-145 [3] = experiment: Cytotoxicity against human DU145 cells after 72 hrs by MTT assay; assay type: functional, cell-based; in short: as §2
[4] = (§3) Cytotoxicity against human HCT116 cells after 72 hrs by MTT assay; assay type: functional, cell-based; conditions: HCT-116, 72 h; in short: as §2
HCT-116 [5] = experiment: as §3; assay type: functional, cell-based; in short: as §2
[6] = (§4) Cytotoxicity against human S1 cells after 72 hrs by MTT assay; assay type: functional, cell-based; conditions: S1, 72 h; in short: as §2
S1 = experiment: as §4; assay type: functional, cell-based; in short: as §2
MCF7 = experiment: Cytotoxicity against human MCF7 cells after 72 hrs by MTT assay; assay type: functional, cell-based; in short: as §2
MDA-MB-231 = experiment: Cytotoxicity against human MDA-MB-231 cells after 72 hrs by MTT assay; assay type: functional, cell-based; in short: as §2
MDCK = experiment: Cytotoxicity against MDCK cells after 72 hrs by MTT assay; assay type: cell-based; conditions: Canis lupus familiaris; in short: as §2
HEK293 [7] = experiment: Cytotoxicity against HEK293 cells expressing pcDNA3.1 after 72 hrs by MTT assay; assay type: cell-based; conditions: Homo sapiens, HEK293, 72 h; in short: as §2
HCT-116 [8] = experiment: Induction of morphological changes in human HCT116 cells assessed as increase in cell size at 1 uM after 68 hrs by inverted microscopy; assay type: functional, cell-based
In short: (§5)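 Cells grown in DMEM/10% FBS and treated in triplicate for 68 h. Photographed with an inverted microscope at 20X alongside untreated wells. Images scored double-blind for cell size, shape, number and debris.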

PC-3 [9] = experiment: Induction of morphological changes in human PC3 cells assessed as increase in cell size at 1 uM after 68 hrs by inverted microscopy; assay type: functional, cell-based; in short: as §5
HEK293 [10] = experiment: Cytotoxicity against HEK293 cells expressing ABCB1 after 72 hrs by MTT assay; assay type: functional, cell-based; conditions: Homo sapiens, HEK293, 72 h; in short: as §2
HEK293 [11] = experiment: Resistance index, ratio of IC50 for HEK293 cells expressing ABCB1 to IC50 for HEK293 cells expressing pcDNA3.1; design: species or system Homo sapiens
In short: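 Fold resistance is the IC50 in P-glycoprotein-overexpressing HEK293/ABCB1 cells divided by the IC50 in empty-vector HEK293/pcDNA3.1 cells. IC50s from the 72 h MTT assay; paclitaxel was the positive-control ABCB1 substrate.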

HCT-116 [12] = experiment: Reduction in mitochondrial membrane potential in human HCT116 cells at 0.5 uM after 4 hrs by Mitotracker red staining based flow cytometry (reference value: 27.56%); assay type: functional; design: scale not given: the % may be the effect or the level left
In short: (§6)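 HCT-116 cells in 6-well plates, exposed in complete medium with or without compound (0.5 or 5 µM) for 4 h. Harvested and stained with MitoTracker Red for 30 min at 37°C, washed in PBS, then given Alexa Fluor 488 annexin V in annexin-binding buffer for 15 min. Flow cytometry with emission read at 530 and 585 nm; quadrant analysis against untreated control.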

HCT-116 [13] = experiment: Induction of apoptosis in human HCT116 cells at 0.5 uM after 4 hrs by Alexa fluor 488 annexin V staining based flow cytometry (reference value: 5.58%); assay type: functional; in short: as §6
HCT-116 [14] = experiment: Reduction in mitochondrial membrane potential in human HCT116 cells at 5 uM after 4 hrs by Mitotracker red staining based flow cytometry (reference value: 27.56%); assay type: functional; design: scale not given: the % may be the effect or the level left; in short: as §6
HCT-116 [15] = experiment: Induction of apoptosis in human HCT116 cells at 5 uM after 4 hrs by Alexa fluor 488 annexin V staining based flow cytometry (reference value: 5.58%); assay type: functional; in short: as §6
HCT-116 [16] = experiment: Potency index, ratio of IC50 for hispolon to IC50 for compound for human HCT116 cells after 72 hrs by MTT assay; assay type: functional
In short: (§7)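 Ratio of the hispolon IC50 to the analog IC50 in the same cancer line. Both IC50s come from the 72 h MTT assay (0.1–100 µM), with survival curves fitted by the Bliss method.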

[17] = Potency index, ratio of IC50 for hispolon to IC50 for compound for human S1 cells after 72 hrs by MTT assay; assay type: functional; in short: as §7
PC-3 [18] = experiment: Potency index, ratio of IC50 for hispolon to IC50 for compound for human PC3 cells after 72 hrs by MTT assay; assay type: functional; in short: as §7
DU-145 [19] = experiment: Potency index, ratio of IC50 for hispolon to IC50 for compound for human DU145 cells after 72 hrs by MTT assay; assay type: functional; in short: as §7
HCT-116 [20] = experiment: Reduction in mitochondrial membrane potential in human HCT116 cells after 4 hrs by Mitotracker red staining based flow cytometry (reference value: 27.56%); assay type: functional, cell-based; in short: as §6
HEK293 [21] = experiment: Ratio of IC50 for HEK293 cells expressing pcDNA3.1 to IC50 for human HCT116 cells
In short: (§8)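 Selectivity ratio of the IC50 in empty-vector HEK293/pcDNA3.1 cells to the IC50 in each cancer line. IC50s from the 72 h MTT assay (0.1–100 µM, Bliss method, ≥3 experiments in triplicate).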

HEK293 [22] = experiment: Ratio of IC50 for HEK293 cells expressing pcDNA3.1 to IC50 for human S1 cells; in short: as §8
HEK293 [23] = experiment: Ratio of IC50 for HEK293 cells expressing pcDNA3.1 to IC50 for human PC3 cells; in short: as §8
HEK293 [24] = experiment: Ratio of IC50 for HEK293 cells expressing pcDNA3.1 to IC50 for human DU145 cells; in short: as §8

With `COc1cc(/C=C/C(=O)CC(C)=O)ccc1O` as the compound, how does the IC50 [1] read?
Its IC50 is 6.3 µM.

And the Activity (PC-3 [2])?
Its Activity is “Dose-dependent effect”.

And the Activity (DU-145 [3])?
The Activity was “Dose-dependent effect”.

And the IC50 (DU-145 [3]; DU-145, 72 h)?
The IC50 was 5.2 µM.

And the IC50 [4]?
The IC50 was 1.4 µM.

And the Activity (HCT-116 [5])?
Its Activity is “Dose-dependent effect”.

What about the IC50 [6] of the same compound?
Its IC50 is 1.8 µM.

What about the Activity (S1) of the same compound?
Its Activity is “Dose-dependent effect”.

And the Activity (MCF7)?
The Activity was “Dose-dependent effect”.

And the IC50 (MCF7; MCF7, 72 h)?
The IC50 was 7.4 µM.

And the Activity (MDA-MB-231)?
Its Activity is “Dose-dependent effect”.

What about the IC50 (MDA-MB-231; MDA-MB-231, 72 h) of the same compound?
The IC50 was 9.7 µM.

What about the IC50 (MDCK) of the same compound?
Its IC50 is 13.1 µM.

And the IC50 (HEK293 [7])?
The IC50 was 15.8 µM.

What about the Activity (HCT-116 [8]) of the same compound?
Its Activity is “Active”.

What about the Activity (PC-3 [9]) of the same compound?
The Activity was “Active”.

What about the IC50 (HEK293 [10]) of the same compound?
Its IC50 is 18.9 µM.

And the “Ratio IC50” value (HEK293 [11])?
The value was 1.2.

And the Activity (HCT-116 [12])?
The Activity was 84.88%.

What about the Activity (HCT-116 [13]) of the same compound?
Its Activity is 2.64%.

What about the Activity (HCT-116 [14]) of the same compound?
The Activity was 72.74%.

What about the Activity (HCT-116 [15]) of the same compound?
Its Activity is 11.69%.

What about the “Ratio IC50” value (HCT-116 [16]) of the same compound?
Its value is 3.7.

What about the Ratio IC50 [17] of the same compound?
Its Ratio IC50 is 4.7.

And the “Ratio IC50” value (PC-3 [18])?
The value was 2.

What about the Ratio IC50 (DU-145 [19]) of the same compound?
The Ratio IC50 was 5.5.

And the Activity (HCT-116 [20])?
Its Activity is “Dose-dependent effect”.

And the Ratio IC50 (HEK293 [21])?
The Ratio IC50 was 11.

And the “Ratio IC50” value (HEK293 [22])?
Its value is 9.

And the “Ratio IC50” value (HEK293 [23])?
The value was 2.

And the Ratio IC50 (HEK293 [24])?
The Ratio IC50 was 3.
